“And” between values parts separate entries of the source, which are not always exact repeats. Identical values can stand only once.
Tested on: HEK-293T
Test: Multiplex assay against HEK293T;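 as to Population Tubulin-Different-Phenotype (%): share of the cells with healthy nuclei that show this phenotype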
Assay type: toxicity, cell-based
Details: human
Summary of the method: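 On a CQ1 microscope at 37°C and 5% CO2, live cells were imaged after compound addition. They had been stained at seeding with Hoechst33342, BioTracker Green Microtubule Cytoskeleton Dye, MitoTracker Red and Annexin V Alexa Fluor 680. CellPathfinder machine-learning gating assigned cells to Hoechst high-intensity objects or normal cells, normal cells to healthy, pyknosed or fragmented nuclei, and pyknosed cells to mitotic or apoptotic. Tubulin, mitochondrial-mass and membrane-permeability phenotypes are per cents of healthy-nucleus cells.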

[1] = 12 h, 10 µM, compound concentration 10 uM, replicate 1
[2] = 12 h, 10 µM, compound concentration 10 uM, replicate 2
[3] = 24 h, 10 µM, compound concentration 10 uM, replicate 1
[4] = 24 h, 10 µM, compound concentration 10 uM, replicate 2
[5] = 48 h, 10 µM, compound concentration 10 uM, replicate 1
[6] = 48 h, 10 µM, compound concentration 10 uM, replicate 2
[7] = 12 h, 1 µM, compound concentration 1 uM, replicate 1
[8] = 12 h, 1 µM, compound concentration 1 uM, replicate 2
[9] = 24 h, 1 µM, compound concentration 1 uM, replicate 1
[10] = 24 h, 1 µM, compound concentration 1 uM, replicate 2

SMILES: CCn1c(=O)c(-c2ccc(Cl)cc2Cl)cc2cnc(Nc3ccc(N4CCNCC4)c(F)c3)nc21
- Population Fragmented Nuclei (%) [1]: 32% and 25% and 19%
- Population Hoechst High Intensity Objects (%) [1]: 51% and 56% and 22%
- Population Membrane Permeable-Phenotype (%) [1]: 0% and 19% and 5%
- Population Normal (%) [1]: 48% and 43% and 77%
- Population Pyknosed Nuclei (%) [1]: 63% and 42% and 26%
- Population Tubulin-Different-Phenotype (%) [1]: 40% and 64% and 37%
- Population Tubulin-Different-Phenotype (%) [2]: 85% and 75% and 43%
- Population Fragmented Nuclei (%) [3]: 38% and 33% and 20%
- Population Normal (%) [3]: 40% and 41% and 81%
- Total Cell Count [3]: 280 and 738 and 614
- Population Fragmented Nuclei (%) [4]: 16% and 32% and 12%
- Population Healthy Nuclei (%) [4]: 43% and 40% and 83%
- Population Normal (%) [4]: 39% and 33% and 93%
- Population Tubulin-Different-Phenotype (%) [4]: 75% and 91% and 46%
- Population Apoptotic (%) [5]: 75%
- Population Fragmented Nuclei (%) [5]: 46%
- Population Healthy Nuclei (%) [5]: 3%
- Population Hoechst High Intensity Objects (%) [5]: 56%
- Population Membrane Permeable-Phenotype (%) [5]: 0%
- Population Mitochondria Different-Phenotype (%) [5]: 25%
- Population Mitotic Cells (%) [5]: 24%
- Population Normal (%) [5]: 43%
- Population Pyknosed Nuclei (%) [5]: 50%
- Population Tubulin-Different-Phenotype (%) [5]: 0%
- Total Cell Count [5]: 280
- Population Apoptotic (%) [6]: 100%
- Population Fragmented Nuclei (%) [6]: 32%
- Population Healthy Nuclei (%) [6]: 38%
- Population Hoechst High Intensity Objects (%) [6]: 63%
- Population Membrane Permeable-Phenotype (%) [6]: 7%
- Population Mitochondria Different-Phenotype (%) [6]: 92%
- Population Mitotic Cells (%) [6]: 0%
- Population Normal (%) [6]: 36%
- Population Pyknosed Nuclei (%) [6]: 28%
- Population Tubulin-Different-Phenotype (%) [6]: 82%
- Total Cell Count [6]: 296

SMILES: CNCc1ccc(-c2cc(-c3nc(-c4ccc(S(=O)(=O)C(C)C)cc4)cnc3N)on2)cc1 [BERZOSERTIB]
- Population Apoptotic (%) [7]: 44% and 25%
- Population Fragmented Nuclei (%) [7]: 94% and 79%
- Population Hoechst High Intensity Objects (%) [7]: 36% and 50%
- Population Membrane Permeable-Phenotype (%) [7]: 31% and 34%
- Population Mitochondria Different-Phenotype (%) [7]: 9%
- Population Mitotic Cells (%) [7]: 55% and 75%
- Population Normal (%) [7]: 63% and 49%
- Population Tubulin-Different-Phenotype (%) [7]: 13%
- Total Cell Count [7]: 865 and 596
- Population Apoptotic (%) [8]: 14% and 11%
- Population Fragmented Nuclei (%) [8]: 66%
- Population Hoechst High Intensity Objects (%) [8]: 28% and 80%
- Population Mitochondria Different-Phenotype (%) [8]: 0% and 16%
- Population Mitotic Cells (%) [8]: 85% and 88%
- Population Tubulin-Different-Phenotype (%) [8]: 50% and 60%
- Total Cell Count [8]: 1257 and 695
- Population Apoptotic (%) [1]: 37% and 15%
- Population Fragmented Nuclei (%) [1]: 82% and 86%
- Population Healthy Nuclei (%) [1]: 12% and 7%
- Population Hoechst High Intensity Objects (%) [1]: 48% and 47%
- Population Membrane Permeable-Phenotype (%) [1]: 46% and 29%
- Population Mitochondria Different-Phenotype (%) [1]: 6% and 7%
- Population Mitotic Cells (%) [1]: 62% and 85%
- Population Normal (%) [1]: 51% and 52%
- Population Pyknosed Nuclei (%) [1]: 5%
- Population Tubulin-Different-Phenotype (%) [1]: 18% and 11%
- Total Cell Count [1]: 918 and 667
- Population Fragmented Nuclei (%) [2]: 95% and 56%
- Population Hoechst High Intensity Objects (%) [2]: 34% and 86%
- Population Mitochondria Different-Phenotype (%) [2]: 5% and 9%
- Population Mitotic Cells (%) [2]: 68% and 92%
- Population Tubulin-Different-Phenotype (%) [2]: 82% and 59%
- Total Cell Count [2]: 1271 and 770
- Population Apoptotic (%) [9]: 43% and 15%
- Population Fragmented Nuclei (%) [9]: 91% and 64%
- Population Hoechst High Intensity Objects (%) [9]: 39% and 65%
- Population Membrane Permeable-Phenotype (%) [9]: 50% and 21%
- Population Mitochondria Different-Phenotype (%) [9]: 7% and 13%
- Population Mitotic Cells (%) [9]: 56% and 84%
- Population Normal (%) [9]: 60% and 34%
- Population Pyknosed Nuclei (%) [9]: 3% and 9%
- Population Tubulin-Different-Phenotype (%) [9]: 30% and 11%
- Total Cell Count [9]: 826 and 568
- Population Hoechst High Intensity Objects (%) [10]: 33% and 85%
- Population Membrane Permeable-Phenotype (%) [10]: 33% and 60%
- Population Mitochondria Different-Phenotype (%) [10]: 4% and 6%
- Population Mitotic Cells (%) [10]: 87% and 97%
- Population Pyknosed Nuclei (%) [10]: 30%
- Population Tubulin-Different-Phenotype (%) [10]: 71% and 81%
- Total Cell Count [10]: 1330 and 870
- Population Fragmented Nuclei (%) [3]: 65% and 58%
- Population Healthy Nuclei (%) [3]: 16% and 26%
- Population Hoechst High Intensity Objects (%) [3]: 46% and 73%
- Population Membrane Permeable-Phenotype (%) [3]: 36% and 31%
- Population Mitotic Cells (%) [3]: 40% and 88%
- Population Normal (%) [3]: 53% and 26%
- Population Pyknosed Nuclei (%) [3]: 17% and 14%
- Population Tubulin-Different-Phenotype (%) [3]: 36% and 27%
- Total Cell Count [3]: 767 and 657
- Population Apoptotic (%) [4]: 23% and 0%
- Population Hoechst High Intensity Objects (%) [4]: 36% and 86%
- Population Membrane Permeable-Phenotype (%) [4]: 21% and 56%
- Population Mitochondria Different-Phenotype (%) [4]: 14%
- Population Mitotic Cells (%) [4]: 76% and 100%
- Population Tubulin-Different-Phenotype (%) [4]: 78% and 76%
- Total Cell Count [4]: 1281 and 924

Reference: ChEMBL document CHEMBL4689842, “EUbOPEN Chemogenomics Library wave 1” (2021)
